Publication PMC7709506 (ESMO Open, 2020)

System: FGFR and VEGFR pathways
Test: Soluble biomarkers of FGFR and VEGFR pathways
Parameters: species or system human
Conditions: in vivo
Summary of the method: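 Plasma FGF23, sVEGFR2, sVEGFR1, VEGF, FGF2 and PGF were sampled at baseline, day 8 and day 29 during oral test compound dosing and analysed in batches during or at study end. Values are expressed as percentage change from baseline (day 1 predose).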

Structure (SMILES): Cn1cc(-c2ccc3c(c2)ncn3-c2cc(NS(=O)(=O)C3CC3)cc(-c3ccc(F)cc3F)c2)cn1 [ODM-203]
- percentage mean changes in soluble markers FGF23, VEGFR2, VEGF and PGF: appeared to be dose dependent
